Screening results: PubChem BioAssay, several laboratories
Most compounds without a hit are left out; they make up all but 5.7% or so of the library.
Mdm2 MdmX PPI: inhibitors of human Mdm2-MdmX association, primary screen, cell-based, luminescence, split luciferase, SaOS-2, uHTS | Protein Mdm4 (Homo sapiens) + E3 ubiquitin-protein ligase Mdm2 (Homo sapiens), … | SaOS-2 split-luciferase Mdm2/MdmX complementation | inhibition, % at 8 µM | 330,000 tested, 3% active | AID 485346, 2010;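 active = inhibition of at least 50% at 8 µM in the primary screen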
Calb FLC: C. albicans growth inhibition with fluconazole, primary screen, CaCi-2 strain, Alamar Blue fluorescence; C. albicans CaCi-2 (fluconazole-resistant clinical isolate) + fluconazole, 48 h; growth inhibition, % (no concentration beside the values); 300,000 tested, 0.57% active;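 active = growth inhibition above about 58% in most replicates, limit read from the data, passing the limit was not always enough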;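 also: all wells also contain fluconazole at 8 µg/ml as a sub-toxic cotreatment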
T cruzi repl: inhibitors of intracellular T. cruzi growth, primary screen, luminescence, NIH3T3 host cells. T. cruzi beta-gal in NIH3T3, 90 h. inhibition, % (concentration not given with the values). 300,000 tested, 1.4% active;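 active = mean inhibition across valid replicates above about 55%, limit read from the data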;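 also: signal also drops with host cell toxicity which is not excluded here; higher percent means less beta-gal luminescence so fewer parasites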
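Incubation – ≥90 h infection period, 3 h prior cell attachment · System – NIH/3T3 fibroblasts plus reporter T. cruzi · Doses – compound pinned at 50 nL/well, DMSO · Read-out basis – percent inhibition of parasite-derived β-gal signal · Signal – luminescent β-galactosidase signal after 60 min lysis · Also added – 5000 T. cruzi trypomastigotes/well · Medium – Low-serum DMEM with 2% FBS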
SKKanGAS inh: S. pyogenes SKKanGAS growth inhibitors in kanamycin, primary screen, streptokinase expression inhibitor project, SKKanGAS strain, BacTiter-Glo luminescence. 6 h. inhibition, % at 7.5 µM. AID 1662, 2009. 300,000 tested, 1.3% active;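 active = mean replicate score, as percent of positive control median, at least 50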;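 also: strain carries kanamycin resistance gene driven by streptokinase promoter and grows in 40 µg/ml kanamycin; loss of luminescence reflects streptokinase promoter inhibition or plain growth inhibition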
Beta cell apopt: inhibitors of cytokine-induced beta cell apoptosis, primary screen, luminescence | INS-1E cytokine-induced death, ATP luminescence, 48 h; percent of positive-control rescue, neutral wells zero | protection from apoptosis, % (concentration not given with the values) | 300,000 tested, 0.8% active | AID 435005, 2010;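 active = Every replicate reaches about 75%, or at least half do and their mean reaches it too, limit read from the data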;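 also: higher means more ATP so stronger rescue from cytokine killing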
CSC inhib: cancer stem cell viability inhibitors, primary screen, luminescence; 300,000 tested, 1.1% active; inhibition, % at 7.5 µM; cancer stem cell-like cells viability; AID 2717, 2010; in the data active = inhibition above about 75%; tested in HMLE shEcad cells
Mdm2-MdmX conf: Mdm2-MdmX complex disruptors, retested hits, confirmation, luminescence, single concentration | shares compounds with Mdm2 MdmX PPI | Mdm2-MdmX binding, luminescent assay | inhibition, % at 8 µM | 10,000 tested, 55% active | AID 489028, 2010; in the data active = inhibition above about 40%
Full FLuc ctr: full-length luciferase signal inhibition, confirmation, counter-screen for Mdm2/MdmX interaction inhibitor project, cell-based, single concentration, SaOS-2; shares compounds with Mdm2 MdmX PPI; SaOS-2 full-length luciferase counterscreen, luminescence; inhibition, % at 8 µM; 6,200 tested, 77% active; AID 504607, 2011;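 active = mean inhibition at 8 µM reaching about 37%, which flags the compound as non-specific, limit read from the data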;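 also: p53-null SaOS-2 cells with luciferase driven by a doxycycline-inducible promoter; compound on cells about two nights before reading with doxycycline added after day one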
Hits are given with their value.

`NC(=O)NC(Cc1ccccc1)C(=O)NNC(=O)COc1ccccc1Cl` (configuration not stated) gave Mdm2 MdmX PPI inactive, Beta cell apopt inactive and CSC inhib inactive.
For c1ccc(-c2noc(-c3ccc4ccccc4c3)n2)nc1 the results were Mdm2 MdmX PPI 80.4, Calb FLC inconclusive, T cruzi repl inactive, SKKanGAS inh inactive, Beta cell apopt inactive, CSC inhib inactive, Mdm2-MdmX conf 82.8 and Full FLuc ctr inactive.
COc1ccccc1N=C1SC(C(=O)Nc2cccc(Cl)c2Cl)C(N)=C1C(N)=O (configuration not stated) was read as Mdm2 MdmX PPI 56.0, Calb FLC inactive, T cruzi repl inactive, SKKanGAS inh inactive, Beta cell apopt inactive, CSC inhib 79.1, Mdm2-MdmX conf 52.0 and Full FLuc ctr 66.8.
For COc1cc(C(=O)Oc2ccc(/C=N/NC(=O)c3ccncc3)cc2)cc(OC)c1OC the results were Mdm2 MdmX PPI inactive, Calb FLC inactive, T cruzi repl inactive, SKKanGAS inh inactive, Beta cell apopt inactive and CSC inhib inactive.
Screening COc1ccccc1NC(=O)C1CCCN(S(=O)(=O)c2ccc(-n3cnnn3)cc2)C1 (configuration not stated) returned Mdm2 MdmX PPI inactive, Calb FLC inactive, T cruzi repl inactive, SKKanGAS inh inactive, Beta cell apopt inactive and CSC inhib inactive.
For CC(C)OCCCNC(=O)C1CCC(CNS(=O)(=O)c2cccc3nsnc23)CC1 (configuration not stated) the results were Mdm2 MdmX PPI inactive, Calb FLC inactive, T cruzi repl inactive, SKKanGAS inh inactive, Beta cell apopt inactive and CSC inhib inactive.
`N#C/C(=C\c1ccc(N2CCOCC2)o1)c1ccccc1` gave Mdm2 MdmX PPI inactive, Calb FLC inactive, T cruzi repl inactive, SKKanGAS inh inactive, Beta cell apopt inactive and CSC inhib inactive.
For CC[C@H]1CC2CN3CCc4c([nH]c5c([C@H]6C[C@H]7[C@H](CC)CN(C)[C@@H](Cc8c6[nH]c6ccccc86)[C@H]7C(=O)OC)c(OC)ccc45)C(C(=O)OC)(C2)C13 the results were Mdm2 MdmX PPI 93, Calb FLC inactive, T cruzi repl inactive, SKKanGAS inh inactive, Beta cell apopt inactive, CSC inhib 103, Mdm2-MdmX conf 83 and Full FLuc ctr 37.
For COC(=O)c1ccc(N2CCCCC2)c(NS(=O)(=O)c2ccc(C)cc2)c1 the results were Mdm2 MdmX PPI 65, Calb FLC inactive, T cruzi repl inactive, SKKanGAS inh inactive, Mdm2-MdmX conf 57 and Full FLuc ctr 62.
For O=C(Nc1nc(-c2ccncc2)cs1)c1ccc(F)cc1 the results were Mdm2 MdmX PPI 66.3, Calb FLC inactive, T cruzi repl inactive, SKKanGAS inh inactive, Beta cell apopt inactive, CSC inhib inactive and Mdm2-MdmX conf inactive.
Screening CC(=O)c1sc(NC(=O)CCS(=O)(=O)c2ccc(Cl)cc2)nc1C returned Mdm2 MdmX PPI 50.9, Calb FLC inactive, T cruzi repl inactive, SKKanGAS inh inactive, Beta cell apopt inactive, CSC inhib inactive, Mdm2-MdmX conf 51.9 and Full FLuc ctr 68.7.
`CC(=O)Nc1cccc(C(=O)/C=C/c2ccc(C)cc2)c1` gave Mdm2 MdmX PPI 57, Calb FLC inactive, T cruzi repl inactive, SKKanGAS inh inactive, Beta cell apopt inactive, CSC inhib inactive, Mdm2-MdmX conf 52 and Full FLuc ctr 54.
O/N=C/c1cc(Br)ccc1OCc1ccccc1F was read as Mdm2 MdmX PPI inactive, Calb FLC inactive, T cruzi repl inactive, SKKanGAS inh inactive, Beta cell apopt inactive and CSC inhib inactive.
